The text below walks through data of ChEMBL document CHEMBL3124833, “Achiral pyrazinone-based inhibitors of the hepatitis C virus NS3 protease and drug-resistant variants with elongated substituents directed toward the S2 pocket” (J Med Chem, 2014).

A short description of data set [1]: Apparent permeability from apical to basolateral side in human Caco2 cells at 10 uM by LC-MS analysis. The class given is ADME, cell-based. To be noted: Caco-2. Summed up: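 Apparent permeability coefficients (Papp) were derived from transport rates across Caco-2 cell monolayers. The assay used a modified, more physiological medium because the compounds adsorbed strongly to plasticware.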
(Caco-2 monolayers are a common model of the intestinal barrier.)

The nature of data set [2]: Intrinsic clearance in human liver microsomes at 1 uM up to 40 mins by LC-MS/MS analysis in presence of NADPH. The class given is ADME. The conditions noted are these: read-out: […]. Summed up: (§1)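 Compounds were incubated with pooled human liver microsomes (0.5 mg/mL) over 0–40 min. In vitro t1/2 and intrinsic clearance (Clint, μL/min/mg) were calculated with previously published models.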

A short description of data set [3]: Inhibition of full-length wild-type HCV NS3 protease. On the set-up: species or system Hepacivirus hominis. In outline:
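Ki was determined in vitro with full-length NS3 protease (genotype 1a construct, expressed and purified by earlier methods) and the central part of NS4A as cofactor.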

Data set [4] can be described thus: Solubility of the compound in phosphate buffered saline at pH 7.4 after 1 hr by LC-MS/MS analysis. Type of data set: physicochemical. Summed up:
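Solubility was measured in phosphate-buffered saline at pH 7.4 with a final DMSO concentration of 1%.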

A short description of data set [5]: Half life in human liver microsomes at 1 uM by LC-MS/MS analysis. The class given is ADME. In outline:
as §1
In general terms: Liver microsomes are a subcellular fraction often used to study metabolism.

The target of data set [6] is NS3 protease (Hepatitis C virus subtype 1b, UniProt Q0ZMF1, A156T). The experiment in a line: Inhibition of full-length HCV NS3 protease A156T mutant. The arrangement: species or system Hepacivirus hominis. In outline:
(§2)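 Ki determined in vitro against full-length NS3 protease variants carrying A156T, D168V or R155K substitutions, with the central part of NS4A as cofactor. Enzymes were expressed and purified by previously published methods. The R155K variant (genotype 1a) had the Arg→Lys change introduced at position 155 by PCR.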

The target of data set [7] is NS3 protease (Hepacivirus C, UniProt C1KIQ2, D168V). As to the kind of experiment: Inhibition of full-length HCV NS3 protease D168V mutant. On the set-up: species or system Hepacivirus hominis. Summed up:
as §2

Values after ≈ are worked out from the molar mass of the structure shown.

As for `CC(C)(C)NC(=O)Nc1nc(Cl)c(COCc2ccccc2)n(CC(=O)Nc2ccccc2C(=O)NS(=O)(=O)c2ccc(C(F)(F)F)cc2)c1=O`, the Papp A→B at 10 µM in data set [1] was found to be 4 ×10⁻⁶ cm/s. In addition, the microsomal CLint at 1 µM in data set [2] was 17 µL/min/mg. The molecule also came in with a Ki in data set [3] of 560 nM. The same molecule displayed a solubility at 1 h in data set [4] of 22 µM (≈ 16.5 µg/mL). The same molecule displayed a half-life at 1 µM in data set [5] of 81 min.

In data set [3], `CC(C)(C)NC(=O)Nc1nc(Cl)c(Cc2ccc3ccccc3c2)n(CC(=O)Nc2ccccc2C(=O)NS(=O)(=O)c2ccc(C(F)(F)F)cc2)c1=O` showed a Ki of 330 nM.

`CC(C)(C)NC(=O)Nc1nc(Cl)c(CCCc2ccccc2)n(CC(=O)Nc2ccccc2C(=O)NS(=O)(=O)c2ccc(C(F)(F)F)cc2)c1=O` came in with a Ki in data set [3] of 140 nM.

In data set [3], `CC(C)(C)NC(=O)Nc1nc(Cl)c(-c2ccccc2Br)n(CC(=O)Nc2ccccc2C(=O)NS(=O)(=O)c2ccc(C(F)(F)F)cc2)c1=O` had an inhibition constant Ki of 400 nM.

The molecule `CC(C)(C)NC(=O)Nc1nc(Cl)c(Cc2ccccc2-c2cccnc2)n(CC(=O)Nc2ccccc2C(=O)NS(=O)(=O)c2ccc(C(F)(F)F)cc2)c1=O` returned a Ki in data set [3] of 1100 nM.

On to `CCCCCc1c(Cl)nc(NC(=O)NC(C)(C)C)c(=O)n1CC(=O)Nc1ccccc1C(=O)NS(=O)(=O)c1ccc(C(F)(F)F)cc1`, for which the apparent permeability from apical to basolateral (Papp A→B) at 10 µM in data set [1] amounted to 0.04 ×10⁻⁶ cm/s. In data set [2], the microsomal CLint at 1 µM came to 33 µL/min/mg. In data set [3], the Ki came out at 160 nM. The same molecule displayed a solubility at 1 h in data set [4] of 21 µM (≈ 14.7 µg/mL). Further, the half-life at 1 µM in data set [5] came out at 42 min.

For `CC(C)(C)NC(=O)Nc1nc(Cl)c(Cc2cccc(-c3cccnc3)c2)n(CC(=O)Nc2ccccc2C(=O)NS(=O)(=O)c2ccc(C(F)(F)F)cc2)c1=O`, the Ki in data set [3] was 810 nM.

As to `Cc1c(Cl)nc(NC(=O)NC(C)(C)C)c(=O)n1C(C(=O)Nc1ccccc1C(=O)NS(=O)(=O)c1ccc(C(F)(F)F)cc1)c1ccccc1` (racemic), the Papp A→B at 10 µM in data set [1] turned out to be 1.1 ×10⁻⁶ cm/s. Moreover, the microsomal CLint at 1 µM in data set [2] is 26 µL/min/mg. For the same molecule, the Ki stood at 390 nM in data set [3], 930 nM in data set [6] and 1260 nM in data set [7]. In data set [4], this molecule yielded a solubility at 1 h of 38 µM (≈ 27.3 µg/mL). The molecule further had a half-life at 1 µM in data set [5] of 54 min.

In turn, `CC(C)(C)NC(=O)Nc1nc(Cl)c(Cc2ccccc2)n(C(C(=O)Nc2ccccc2C(=O)NS(=O)(=O)c2ccc(C(F)(F)F)cc2)c2ccccc2)c1=O` (configuration not stated) returned an inhibition constant (Ki) in data set [3] of 700 nM.

The molecule `CC(C)(C)NC(=O)Nc1nc(Cl)c(Cc2ccc(Br)cc2)n(CC(=O)Nc2ccccc2C(=O)NS(=O)(=O)c2ccc(C(F)(F)F)cc2)c1=O` yielded an inhibition constant (Ki) in data set [3] of 440 nM.

The molecule `CC(C)(C)NC(=O)Nc1nc(Cl)c(Cc2ccccc2)n(CC(=O)NC(CC2CCC2)C(=O)C(N)=O)c1=O` (configuration not stated) returned a Ki in data set [3] of 7100 nM.

On to `CC(C)(C)NC(=O)Nc1nc(Cl)c(Cc2ccccc2)n(CC(=O)Nc2ccccc2C(=O)NS(=O)(=O)c2ccc(C(F)(F)F)cc2)c1=O`, for which the affinity in data set [3] corresponds to a Ki of 660 nM.

For the molecule `CC(C)(C)NC(=O)Nc1nc(Cl)cn(CC(=O)Nc2ccccc2C(=O)NS(=O)(=O)c2ccc(C(F)(F)F)cc2)c1=O`, the affinity in data set [3] corresponds to a Ki of 1900 nM.

Molecule `Cc1c(Cl)nc(NC(=O)NC(C)(C)C)c(=O)n1C(C(=O)NC(CC1CCC1)C(=O)C(N)=O)c1ccccc1` (configuration not stated) showed an inhibition constant Ki in data set [3] of 6200 nM.

Molecule `Cc1c(Cl)nc(NC(=O)OC(C)(C)C)c(=O)n1C(C(=O)Nc1ccccc1C(=O)NS(=O)(=O)c1ccc(C(F)(F)F)cc1)c1ccccc1` (configuration not stated) yielded an inhibition constant Ki in data set [3] of 3800 nM.

In data set [3], `CC(C)(C)NC(=O)Nc1nc(Cl)c(-c2cccc(-c3cccnc3)c2)n(CC(=O)Nc2ccccc2C(=O)NS(=O)(=O)c2ccc(C(F)(F)F)cc2)c1=O` returned an inhibition constant (Ki) of 390 nM.

On to `CC(C)(C)NC(=O)Nc1nc(Cl)c(-c2cccc(Br)c2)n(CC(=O)Nc2ccccc2C(=O)NS(=O)(=O)c2ccc(C(F)(F)F)cc2)c1=O`, for which the Ki in data set [3] was 600 nM.

On to `CC(C)(C)NC(=O)Nc1nc(Cl)c(CCc2ccccc2)n(CC(=O)Nc2ccccc2C(=O)NS(=O)(=O)c2ccc(C(F)(F)F)cc2)c1=O`, for which the apical-to-basolateral permeability (Papp A→B) at 10 µM in data set [1] is 0.3 ×10⁻⁶ cm/s. The microsomal CLint at 1 µM in data set [2] was < 13 µL/min/mg. This molecule also yielded an inhibitory constant (Ki) in data set [3] of 120 nM. Besides, the concentration in solution in data set [4] (solubility at 1 h) came to 23 µM (≈ 16.9 µg/mL). Moreover, in data set [5], the half-life at 1 µM was > 100 min.

For `CC(C)(C)NC(=O)Nc1nc(Cl)c(-c2ccc(-c3cccnc3)cc2)n(CC(=O)Nc2ccccc2C(=O)NS(=O)(=O)c2ccc(C(F)(F)F)cc2)c1=O`, the Papp A→B at 10 µM in data set [1] came to 7 ×10⁻⁶ cm/s. Besides, the microsomal CLint at 1 µM in data set [2] came to 17 µL/min/mg. The Ki came to 440 nM in data set [3], 740 nM in data set [6] and 1520 nM in data set [7]. This molecule returned a solubility at 1 h in data set [4] of 53 µM (≈ 41.5 µg/mL). Moreover, the half-life at 1 µM in data set [5] came to 82 min.

For the molecule `CC(C)(C)NC(=O)Nc1nc(Cl)c(Cc2ccccc2Br)n(CC(=O)Nc2ccccc2C(=O)NS(=O)(=O)c2ccc(C(F)(F)F)cc2)c1=O`, in data set [3], the inhibitory constant (Ki) came to 250 nM.

For `CCC[C@H](NC(=O)[C@@H]1[C@H]2CCC[C@H]2CN1C(=O)[C@@H](NC(=O)[C@@H](NC(=O)c1cnccn1)C1CCCCC1)C(C)(C)C)C(=O)C(=O)NC1CC1` [TELAPREVIR], the Ki in data set [3] was found to be 15 nM; in data set [6], 6100 nM; in data set [7] it was 3.9 nM.

For the molecule `CC(C)(C)NC(=O)Nc1nc(Cl)c(CCC2CCCCC2)n(CC(=O)Nc2ccccc2C(=O)NS(=O)(=O)c2ccc(C(F)(F)F)cc2)c1=O`, the apparent permeability from apical to basolateral (Papp A→B) at 10 µM in data set [1] was found to be 0.12 ×10⁻⁶ cm/s. Also, in data set [2], the microsomal CLint at 1 µM was 52 µL/min/mg. Also, the Ki was determined as 110 nM in data set [3], 170 nM in data set [6] and 320 nM in data set [7]. For the same molecule, the solubility at 1 h in data set [4] worked out at 31 µM (≈ 22.9 µg/mL). This molecule also had a half-life at 1 µM in data set [5] of 27 min.

`CC(C)(C)NC(=O)Nc1nc(Cl)c(-c2ccccc2-c2cccnc2)n(CC(=O)Nc2ccccc2C(=O)NS(=O)(=O)c2ccc(C(F)(F)F)cc2)c1=O` had a Ki in data set [3] of 2100 nM.

For the molecule `CC(C)(C)NC(=O)Nc1nc(Cl)c(Cc2cccc3ccccc23)n(CC(=O)Nc2ccccc2C(=O)NS(=O)(=O)c2ccc(C(F)(F)F)cc2)c1=O`, the Ki in data set [3] was 290 nM.

`CC(C)(C)NC(=O)Nc1nc(Cl)c(-c2ccc(Br)cc2)n(CC(=O)Nc2ccccc2C(=O)NS(=O)(=O)c2ccc(C(F)(F)F)cc2)c1=O` registered a Ki in data set [3] of 380 nM.

As to `CC(C)(C)NC(=O)Nc1nc(Cl)c(Cc2ccc(-c3cccnc3)cc2)n(CC(=O)Nc2ccccc2C(=O)NS(=O)(=O)c2ccc(C(F)(F)F)cc2)c1=O`, in data set [3], the Ki was determined as 540 nM.

For `COc1ccc2c(O[C@@H]3C[C@H]4C(=O)N[C@]5(C(=O)O)C[C@H]5/C=C\CCCCC[C@H](NC(=O)OC5CCCC5)C(=O)N4C3)cc(-c3csc(NC(C)C)n3)nc2c1` [CILUPREVIR], the inhibition constant (Ki) in data set [3] was 0.089 nM; in data set [6] it was 120 nM; in data set [7] it was 200 nM.

For `CC(C)(C)NC(=O)Nc1nc(Cl)c(Cc2cccc(Br)c2)n(CC(=O)Nc2ccccc2C(=O)NS(=O)(=O)c2ccc(C(F)(F)F)cc2)c1=O`, in data set [3], the Ki was 290 nM.

The Papp A→B is the apparent permeability from the apical to the basolateral side of a cell layer. The term Ki denotes a measure of affinity in units of concentration, obtained from inhibition or displacement. Lower therefore signals tighter binding. A word on the solubility: it is the dissolved amount per volume that the medium holds. Lower therefore signals little dissolved substance. By half-life is commonly meant the time in which the quantity being followed falls by half. The low end stands for rapid decline, the high end for slow decline.
